MC4R barr agon: agonists of human melanocortin 4 receptor (MC4R) beta-arrestin; P32245; U2OS MC4R beta-arrestin complementation, luminescence; percent of melanotan II response, DMSO zero; activation, % at 8.9 µM; 0.98% of 360,000 active;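 active means activation above a per-plate cutoff, the mean activation of sample wells on that plate plus 3 SD, cut at about 8% in these data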
Target sequence (P32245 whole entry, looked up): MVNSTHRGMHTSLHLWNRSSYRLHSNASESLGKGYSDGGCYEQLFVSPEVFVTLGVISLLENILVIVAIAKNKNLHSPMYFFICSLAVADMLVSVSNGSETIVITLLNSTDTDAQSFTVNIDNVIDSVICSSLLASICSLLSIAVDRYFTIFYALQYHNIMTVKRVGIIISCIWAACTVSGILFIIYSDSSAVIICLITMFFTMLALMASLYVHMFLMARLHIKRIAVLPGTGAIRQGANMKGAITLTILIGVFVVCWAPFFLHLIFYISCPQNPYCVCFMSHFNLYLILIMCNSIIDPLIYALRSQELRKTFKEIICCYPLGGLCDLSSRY
MsrA act: bovine methionine sulfoxide reductase A activation. AID 602163. purified bovine MsrA, absorbance read-out. activation, % at 10.6 µM. 0.3% of 360,000 active; in the data active means activation above about 7.5%
MsrA inh: inhibits bovine methionine sulfoxide reductase A | purified bovine MsrA, absorbance read-out | inhibition, % at 15.5 µM | 0.75% of 360,000 active | AID 651718; in the data active means inhibition above about 4.5%
MC4R antagonist: antagonists of human melanocortin 4 receptor (MC4R); AID 540295; MC4R-expressing cells, MTII-stimulated cAMP, LANCE TR-FRET; inhibition, % at 6.5 µM; 0.48% of 360,000 active;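 active means inhibition above its plate's cutoff, the mean of tested wells on that plate plus 3 SD, cut at about 29% in these data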
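Material: U2OS-MC4R stable cell line | Reagent: Melanotan II challenge after compound preincubation | Doses: One concentration, 6.5 µM nominal | Incubation: 30-min compound preincubation, 1-h Melanotan II challenge, 1-h detection, room temperature | Signal: TR-FRET cAMP assay | Replicates: One well per compound, no replicates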
MC4R barr ag: human MC4R beta-arrestin agonism confirmation | shares compounds with MC4R barr agon | U2OS MC4R beta-arrestin recruitment, luminescence; scaled DMSO 0%, Melanotan II 100% | activation, % at 8.9 µM | 31% of 2,400 active | AID 602192;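 active means mean activation across replicates above the hit cutoff set in the earlier primary screen, cut at about 8% in these data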
MOR-DOR barr ag: OPRM1-OPRD1 heterodimer agonism counter-screen. shares compounds with MC4R barr agon. U2OS PathHunter beta-arrestin, beta-gal luminescence; percent of deltorphin B response, DMSO zero. activation, % at 9.2 µM. 5.8% of 2,400 active;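 active means mean activation across replicates exceeds the hit threshold derived in the earlier primary screen, cut at about 18% in these data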
Of the large screens only hits and unclear results are named; the others gave an inactive call (follow-up assays come after a bar, where shown). Compounds with a hit are over-represented: about 2.3% of the library has one in this group of screens.

CCc1ccc(NC(=O)c2cc(C)nn2-c2ccccc2)cc1	none
CCOc1ccc(C(=O)Nc2ccc(NC(=O)c3ccco3)c(Cl)c2)cc1Cl	MC4R barr agon 35.6 | MC4R barr ag inactive | MOR-DOR barr ag 18.6
Clc1cccc(-c2nc3nc4ccccc4nc3n2Cc2ccccc2)c1	MC4R barr agon 24 | MC4R barr ag inactive | MOR-DOR barr ag inactive
COC(=O)c1ccc(NC(=O)CC2C(=O)N(C)C(=S)N2Cc2ccc(S(N)(=O)=O)cc2)cc1 (stereo not drawn)	none
C/C(CCc1ccccc1)=N\NC(=O)C1C2CCCCC21 (stereo not drawn)	none
Cc1ccc(S(=O)(=O)N2C[C@@H]3[C@H]4CC[C@H](C4)[C@@H]3[C@@H](C)[C@@H]2C2CCCCC2=O)cc1 (stereo partly drawn)	none
Clc1cccc(Cl)c1CON/C=N/c1ncnc2sccc12	MC4R barr agon 12 | MC4R barr ag inactive | MOR-DOR barr ag inactive
CCOc1ccc(OCC)c(NC(=O)Nc2ccc3c(c2)N(C)C(=O)CS3)c1	none
CN(C)CCCN(C(=O)C1COc2ccccc2O1)c1nc2ccc(F)cc2s1 (stereo not drawn)	none
CCC(=O)N(Cc1cc(=O)[nH]c2ccccc12)c1ccc(OC)cc1	none
COc1cccc(-c2cc(NC=O)c3ncc(-c4cccc(C(=O)N(C)C)c4)n3c2)c1	none
CCCCOC(=O)Nc1nnc(/C=C/c2ccc(OC)cc2)s1	MC4R barr agon 21 | MC4R barr ag inactive | MOR-DOR barr ag inactive
Cc1cc(-n2c(SCC(=O)NCc3cccs3)nc3n[nH]c(C)c3c2=N)ccc1Cl	MC4R barr agon 13 | MC4R barr ag inactive | MOR-DOR barr ag inactive
CCC(=O)NC(=S)Nc1ccc(NC(=O)c2ccc(C)c([N+](=O)[O-])c2)cc1	MC4R barr agon 10.8 | MC4R barr ag inactive | MOR-DOR barr ag inactive
N#Cc1ccc(-c2ccc(OCC(=O)NCC(=O)Nc3ccc(F)c(F)c3F)cc2)cc1	MC4R barr agon 18 | MC4R barr ag inactive | MOR-DOR barr ag inactive
COc1cc(C(=O)NCC(=O)N/N=C/c2ccco2)cc(OC)c1OC	none
Cc1cccnc1C(NC(=O)C1CCN(CCOc2ccc(Cl)cc2Cl)CC1)c1ccc(Cl)cc1 (stereo not drawn)	MC4R barr agon 34 | MC4R barr ag 17 | MOR-DOR barr ag inactive
Cc1cc(OCC(=O)C(C)(C)C)c2c(C)c(C)c(=O)oc2c1	MC4R barr agon 14.8 | MC4R barr ag inactive | MOR-DOR barr ag inactive
NS(=O)(=O)c1ccc(CNC(=O)c2cc(-c3cccnc3)nc3ccc(Cl)cc23)cc1	none
COC(=O)NNC(=O)COc1cc(C)c(Br)cc1C(C)C	none
O=C(NNC(=O)c1cc2cc3ccccc3nc2s1)c1ccc(F)cc1	none
COc1ccccc1C(=O)C1CCCN(C(=O)CSc2ccccn2)C1 (stereo not drawn)	none
O=C(Nc1ccccc1OC(=O)c1ccc(Cl)cc1)c1ccc(Cl)cc1	MC4R barr agon 36 | MC4R barr ag inactive | MOR-DOR barr ag inactive
Cc1ccc(C(=O)Nc2ccc(C(=O)/C=C/c3cccs3)cc2)cc1	MC4R barr agon 28 | MC4R barr ag inactive | MOR-DOR barr ag inactive
CCNc1ccc(S(N)(=O)=O)cc1[N+](=O)[O-]	none
CCOC(=O)c1c(NC(=S)Nc2ccc(F)cc2)sc2c1CCC2	MC4R barr agon 11 | MC4R barr ag 8.5 | MOR-DOR barr ag inactive
Cc1ccc(C(=O)NNC(=O)Cc2nc3nc(C)cc(C)n3n2)cc1	none
COC(=O)[C@@]12C[C@@H](CC(=O)NCC34CC5CC(CC(C5)C3)C4)C(=O)N(Cc3ccc4c(c3)OCO4)C1=CCC(C)(C)C2	none (no result: MC4R barr agon, MsrA act, MC4R antagonist)
O=C(Nc1ccc(OC(F)(F)C(F)F)c(NC(=O)c2cccc(F)c2)c1)c1cccc(F)c1	MC4R barr agon 20.9 | MC4R barr ag inactive | MOR-DOR barr ag inactive
Cc1cccc2cc(COC(=O)c3cccs3)c(=O)[nH]c12	MC4R barr agon 22.6 | MC4R barr ag inactive | MOR-DOR barr ag inactive
CCN(CC)CCNc1nc(C(F)(F)F)nc2c1nnn2Cc1ccccc1	none
C=CCOc1ccc(/C=C/C(=O)OCc2csc(CC(=O)Nc3ccccc3C)n2)cc1	MC4R barr agon 15 | MC4R barr ag 8.7 | MOR-DOR barr ag inactive
Cc1snc(S(=O)(=O)/C(C#N)=N\Nc2ccccc2)c1C#N	none
Cn1c(-c2cccc([N+](=O)[O-])c2)cnc1NCc1cccc([N+](=O)[O-])c1	none
O=C(CCCN1C(=O)/C(=C/c2cccs2)SC1=S)NNC(=O)c1ccccc1O	MC4R barr agon 18 | MC4R barr ag inactive | MOR-DOR barr ag inactive
COc1cc([N+](=O)[O-])cc(/C=N/NC(=O)Cn2nc(C)cc2C)c1O	none
CCOc1ccc(C(=O)Nc2cccc([N+](=O)[O-])c2)cc1Br	MC4R barr agon 15.3 | MC4R barr ag inactive | MOR-DOR barr ag inactive
Cc1c(NC(=O)COC(=O)c2cc(-c3ccc(-c4ccccc4)cc3)nc3ccccc23)c(=O)n(-c2ccccc2)n1C	MC4R barr agon 18 | MC4R barr ag inactive | MOR-DOR barr ag inactive
Cc1c(CCOC(=O)CC23CC4CC(CC(C)(C4)C2)C3)sc[n+]1CC(=O)c1ccccc1	MC4R barr agon 9.8 | MC4R barr ag 20 | MOR-DOR barr ag inactive
CC(/C=N/NC(=O)NC1CCCCC1)=C\c1ccccc1	none
Brc1cccc(-c2nnc3sc(CNC4CCCC4)cn23)c1	none
COc1ccc(/C=C(/NC(=O)/C=C/c2ccccc2)C(=O)O)cc1	none
O=C(Nc1cc(Cl)ccc1Cl)c1ccc(OC(=O)c2ccco2)cc1	MC4R barr agon 13 | MC4R barr ag inactive | MOR-DOR barr ag inactive
CCN1C(=O)/C(=C/N(C(C)=O)c2ccccc2)N(c2ccccc2)C1=S	none
Cc1ccc2nc(-c3cccc(NC(=O)c4ccc5c(c4)OCCO5)c3)oc2c1	MC4R barr agon 22.8 | MC4R barr ag inactive | MOR-DOR barr ag inactive
Cc1cccc(C)c1OC(=O)CSc1nnc(-c2ccccc2O)o1	MC4R barr agon 54 | MC4R barr ag 8.2 | MOR-DOR barr ag inactive
Brc1cccc(/C=N/Nc2nn[nH]n2)c1	none
COc1ccccc1/C=C/C=N/n1c(-c2ccccc2)n[nH]c1=S	none
COc1ccc(-c2n[nH]c(=S)n2/N=C/C=C/c2ccccc2OC)cc1	MC4R barr agon 11 | MC4R barr ag inactive | MOR-DOR barr ag inactive

High-throughput results (PubChem)
